Results taken from ChEMBL document CHEMBL2146383, “Identification of an Orally Bioavailable, Potent, and Selective Inhibitor of GlyT1” (ACS Med Chem Lett, 2010).
Each block holds one compound with its values, some of them ahead of it. Active and inactive are the calls of the source.

How the values were obtained:
[1] = biological target: T1, Sodium- and chloride-dependent glycine transporter 1 (Homo sapiens, UniProt P48067); assay: Inhibition of human GlyT1a after 15 mins
T1 sequence (P48067 whole entry): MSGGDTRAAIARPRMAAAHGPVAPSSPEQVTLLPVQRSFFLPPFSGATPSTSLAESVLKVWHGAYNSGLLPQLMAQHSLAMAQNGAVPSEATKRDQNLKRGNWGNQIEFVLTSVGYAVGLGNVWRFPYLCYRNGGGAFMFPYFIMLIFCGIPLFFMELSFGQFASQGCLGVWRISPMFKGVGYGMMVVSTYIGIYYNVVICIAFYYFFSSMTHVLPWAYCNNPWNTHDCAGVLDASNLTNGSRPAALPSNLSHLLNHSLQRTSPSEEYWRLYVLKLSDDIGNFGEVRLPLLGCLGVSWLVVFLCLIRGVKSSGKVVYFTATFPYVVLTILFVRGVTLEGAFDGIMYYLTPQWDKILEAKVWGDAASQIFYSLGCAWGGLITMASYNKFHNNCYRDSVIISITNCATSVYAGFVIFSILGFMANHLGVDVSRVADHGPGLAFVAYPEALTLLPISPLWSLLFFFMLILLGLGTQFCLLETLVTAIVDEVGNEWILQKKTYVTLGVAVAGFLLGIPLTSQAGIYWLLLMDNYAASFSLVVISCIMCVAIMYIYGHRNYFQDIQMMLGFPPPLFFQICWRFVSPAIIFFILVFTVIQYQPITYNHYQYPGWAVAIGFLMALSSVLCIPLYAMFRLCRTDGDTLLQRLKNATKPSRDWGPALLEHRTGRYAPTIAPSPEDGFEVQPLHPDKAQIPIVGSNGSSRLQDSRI
How it was run: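 Human GlyT1, hGlyT1a isoform; IC50 taken as the average of at least two measurements.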

Liver = assay: Covalent binding affinity at liver protein in rat at 20 mg/kg, po after 6 hrs; format: ADME, organism-based; set-up: dose 20 mg/kg, route oral; conditions: in vivo
How it was run: (§1)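 Rats dosed orally at 20 mg/kg; liver and plasma proteins sampled 6 h postdose; covalently bound drug-derived material expressed as pmol equiv/mg protein.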

Plasma [2] = assay: Covalent binding affinity in rat plasma at 20 mg/kg, po after 6 hrs; format: ADME, organism-based; set-up: dose 20 mg/kg, route oral; conditions: in vivo; how it was run: as §1
[3] = Ratio of drug level in brain to plasma in rat at 10 mg/kg, po; format: ADME, organism-based; set-up: dose 10 mg/kg, route oral; conditions: read-out: BPR
Cytochrome P450 2C9 = Cytochrome P450 2C9 (Homo sapiens, UniProt P11712); assay: Inhibition of CYP2C9; format: ADME
[4] = Metabolic stability in human liver microsomes assessed as compound turnover at 1 uM after 15 mins; format: ADME, Microsome; conditions: read-out: Drug metabolism
How it was run: (§2)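 Test compound at 1 μM incubated with human or rat liver microsomes (0.5 mg/mL protein) at 37 °C for 15 min; turnover measured.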

[5] = Metabolic stability in rat liver microsomes assessed as compound turnover at 1 uM after 15 mins; format: ADME, Microsome; conditions: read-out: Drug metabolism; how it was run: as §2
Plasma [6] = assay: Receptor occupancy at Glyt1 in rat plasma at 10 mg/kg, po; format: functional
Brain = assay: Receptor occupancy at Glyt1 in rat brain at 10 mg/kg, po; format: functional
Cytochrome P450 2D6 = Cytochrome P450 2D6 (Homo sapiens, UniProt P10635); assay: Inhibition of CYP2D6; format: ADME
Cytochrome P450 3A4 = Cytochrome P450 3A4 (Homo sapiens, UniProt P08684); assay: Inhibition of CYP3A4; format: ADME
[7] = Half life in rhesus monkey at 1 mg/kg, po and 1 mg/kg, iv; format: ADME, organism-based, Macaca mulatta; conditions: in vivo
How it was run: (§3)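 Rhesus monkey pharmacokinetics after 1.0 mg/kg by both iv and oral routes; reported parameters are Cl, Vd(ss), T1/2, F, Cmax (μM) and Tmax.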

[8] = Tmax in dog at 1 mg/kg, po and 1 mg/kg, iv; format: ADME, organism-based, Canis lupus familiaris; conditions: in vivo
How it was run: (§4)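 Dog PK: single 1.0 mg/kg dose given iv and po; oral dosing in 0.5% methocel suspension. Clearance, Vd(ss), half-life, oral bioavailability (F), Cmax (μM) and Tmax derived from the plasma profiles.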

[9] = Volume of distribution at steady state in rat at 1 mg/kg, po and 1 mg/kg, iv; format: ADME, organism-based; conditions: in vivo, read-out: Vdss
How it was run: (§5)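 Rat PK: 1.0 mg/kg iv and po, oral arm as 0.5% methocel suspension; plasma Cl, Vd(ss), T1/2, F, Cmax (μM) and Tmax determined.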

[10] = Half life in rat at 1 mg/kg, po and 1 mg/kg, iv; format: ADME, organism-based; conditions: in vivo; how it was run: as §5
[11] = Clearance in rhesus monkey at 1 mg/kg, po and 1 mg/kg, iv; format: ADME, organism-based, Macaca mulatta; conditions: in vivo; how it was run: as §3
Mus musculus = species: Mus musculus; assay: Binding affinity to mouse P-gp
[12] = Oral bioavailability in rat at 1 mg/kg; format: ADME, organism-based; conditions: in vivo; how it was run: as §5
[13] = Tmax in rhesus monkey at 1 mg/kg, po and 1 mg/kg, iv; format: ADME, organism-based, Macaca mulatta; conditions: in vivo; how it was run: as §3
[14] = Volume of distribution at steady state in dog at 1 mg/kg, po and 1 mg/kg, iv; format: ADME, organism-based, Canis lupus familiaris; conditions: in vivo, read-out: Vdss; how it was run: as §4
[15] = Cmax in rhesus monkey at 1 mg/kg, po and 1 mg/kg, iv; format: ADME, organism-based, Macaca mulatta; conditions: in vivo; how it was run: as §3
[16] = Tmax in rat at 1 mg/kg, po and 1 mg/kg, iv; format: ADME, organism-based; conditions: in vivo; how it was run: as §5
Rattus norvegicus [17] = assay: Inhibition of GlyTl in rat frontal cortex assessed as increase in extracellular glycine level at 20 mg/kg, po up to 4 hrs relative to baseline; format: functional; set-up: scale not given: the % may be the effect or the level left
How it was run: (§6)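 Microdialysis probe placed in rat frontal cortex; extracellular glycine sampled up to 4 h after oral dosing at 3 or 20 mg/kg; peak glycine efflux given as % of basal level, mean ± SEM.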

Homo sapiens = species: Homo sapiens; assay: Binding affinity to human P-gp
Rattus norvegicus [18] = assay: Inhibition of GlyTl in rat frontal cortex assessed as increase extracellular glycine level after 3 mg/kg, po up to 4 hrs relative to baseline; format: functional; set-up: scale not given: the % may be the effect or the level left; how it was run: as §6
Rattus norvegicus [19] = assay: Covalent binding in rat at 20 mg/kg, po after 6 hrs; format: ADME, organism-based; set-up: dose 20 mg/kg, route oral; conditions: in vivo; how it was run: as §1
Rattus norvegicus [20] = assay: Inhibition of PCP-induced cognitive deficit in extra dimensional shift in intra/extra dimensional rat model of executive function at 3 mg/kg, po; format: functional, organism-based; set-up: dose 3 mg/kg
How it was run: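 Rats given subchronic PCP to impair attentional set shifting, then dosed 3 mg/kg po; all ID/ED discriminations run, with trials to criterion scored for the extra-dimensional shift; significance at p < 0.05 versus PCP and vehicle groups.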

[21] = Volume of distribution at steady state in rhesus monkey at 1 mg/kg, po and 1 mg/kg, iv; format: ADME, organism-based, Macaca mulatta; conditions: in vivo, read-out: Vdss; how it was run: as §3
[22] = Cmax in dog at 1 mg/kg, po and 1 mg/kg, iv; format: ADME, organism-based, Canis lupus familiaris; conditions: in vivo; how it was run: as §4
Rhesus monkey = assay: Receptor plasma occupancy at Glyt1 in rhesus monkey pons assessed as inhibition of [18F]MK-6577 uptake administered as iv bolus plus infusion by PET imaging; format: functional, Macaca mulatta
How it was run: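 Rhesus monkeys (~10 kg) sedated with ketamine 10 mg/kg im, induced with propofol 5 mg/kg iv, and maintained on propofol 0.4 mg/kg/min. Compound given iv as bolus plus infusion in EtOH:H2O:PEG400 (10:40:50); ~5 mCi [18F]MK-6577 injected 1 h into the infusion. Dynamic PET scans compared baseline and blockade uptake to derive an occupancy versus plasma concentration curve and plasma Occ50.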

[23] = Oral bioavailability in dog at 1 mg/kg; format: ADME, organism-based, Canis lupus familiaris; conditions: in vivo; how it was run: as §4
[24] = Oral bioavailability in rhesus monkey at 1 mg/kg; format: ADME, organism-based, Macaca mulatta; conditions: in vivo; how it was run: as §3
[25] = Cmax in rat at 1 mg/kg, po and 1 mg/kg, iv; format: ADME, organism-based; conditions: in vivo; how it was run: as §5
[26] = Half life in dog at 1 mg/kg, po and 1 mg/kg, iv; format: ADME, organism-based, Canis lupus familiaris; conditions: in vivo; how it was run: as §4
[27] = Clearance in dog at 1 mg/kg, po and 1 mg/kg, iv; format: ADME, organism-based, Canis lupus familiaris; conditions: in vivo; how it was run: as §4
[28] = Clearance in rat at 1 mg/kg, po and 1 mg/kg, iv; format: ADME, organism-based; conditions: in vivo; how it was run: as §5

Chain of Cytochrome P450 2C9 (P11712 whole entry): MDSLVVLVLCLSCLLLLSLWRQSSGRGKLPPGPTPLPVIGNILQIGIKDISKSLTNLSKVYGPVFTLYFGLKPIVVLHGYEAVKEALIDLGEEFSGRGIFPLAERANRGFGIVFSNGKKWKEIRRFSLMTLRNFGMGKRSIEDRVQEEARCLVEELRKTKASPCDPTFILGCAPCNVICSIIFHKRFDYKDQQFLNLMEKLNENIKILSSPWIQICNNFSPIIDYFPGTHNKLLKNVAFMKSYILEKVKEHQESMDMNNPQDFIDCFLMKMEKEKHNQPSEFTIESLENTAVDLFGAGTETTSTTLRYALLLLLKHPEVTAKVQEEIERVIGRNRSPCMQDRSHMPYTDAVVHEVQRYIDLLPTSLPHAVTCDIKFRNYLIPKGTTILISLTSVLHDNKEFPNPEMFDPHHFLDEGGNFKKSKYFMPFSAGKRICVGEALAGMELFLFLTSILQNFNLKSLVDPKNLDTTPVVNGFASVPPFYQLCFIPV
Chain of Cytochrome P450 2D6 (P10635 whole entry): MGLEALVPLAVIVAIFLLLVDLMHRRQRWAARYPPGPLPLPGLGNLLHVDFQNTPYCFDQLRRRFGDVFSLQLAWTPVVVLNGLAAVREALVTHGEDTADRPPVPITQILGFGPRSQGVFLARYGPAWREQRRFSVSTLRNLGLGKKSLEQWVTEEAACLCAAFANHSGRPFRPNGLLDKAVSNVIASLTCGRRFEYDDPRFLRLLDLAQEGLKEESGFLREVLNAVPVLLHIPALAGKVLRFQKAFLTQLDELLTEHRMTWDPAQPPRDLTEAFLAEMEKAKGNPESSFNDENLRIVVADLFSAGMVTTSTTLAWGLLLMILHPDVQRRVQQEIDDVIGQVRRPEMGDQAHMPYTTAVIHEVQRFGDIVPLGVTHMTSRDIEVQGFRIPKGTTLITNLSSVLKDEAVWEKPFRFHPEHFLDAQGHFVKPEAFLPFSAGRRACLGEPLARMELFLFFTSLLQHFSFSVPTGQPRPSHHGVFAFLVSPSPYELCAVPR
Chain of Cytochrome P450 3A4 (P08684 whole entry): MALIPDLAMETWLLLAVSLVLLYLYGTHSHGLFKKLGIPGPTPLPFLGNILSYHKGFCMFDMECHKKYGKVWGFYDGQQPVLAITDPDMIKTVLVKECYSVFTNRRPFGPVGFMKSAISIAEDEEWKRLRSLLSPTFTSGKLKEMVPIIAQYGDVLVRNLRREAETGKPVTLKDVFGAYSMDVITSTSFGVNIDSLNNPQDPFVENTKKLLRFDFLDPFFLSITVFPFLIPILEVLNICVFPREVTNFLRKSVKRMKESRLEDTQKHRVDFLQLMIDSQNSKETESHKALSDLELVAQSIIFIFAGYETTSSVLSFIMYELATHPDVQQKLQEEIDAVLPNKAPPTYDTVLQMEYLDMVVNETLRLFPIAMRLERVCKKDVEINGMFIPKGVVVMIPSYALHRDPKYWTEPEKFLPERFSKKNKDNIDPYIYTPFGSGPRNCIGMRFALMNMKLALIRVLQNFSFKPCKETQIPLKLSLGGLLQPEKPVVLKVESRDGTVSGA

IC50 [1]: 1320 nM
Compound: CCS(=O)(=O)[C@H]1CC[C@@](CNC(=O)c2ccc(Cl)cc2Cl)(CC2CC2)CC1

PB (Liver): 153 pmolequiv/mg | Activity (Plasma [2]): 214 pmolequiv/mg | IC50 [1]: 26 nM
Compound: CCS(=O)(=O)N1CCC(CNC(=O)c2ccc(Cl)cc2Cl)(CC2CC2)CC1

Kp [3]: 0.1
Compound: Cn1cc(S(=O)(=O)[C@H]2CC[C@@](CNC(=O)c3ccc(Cl)cc3Cl)(CC3CC3)CC2)nn1

IC50 [1]: 629 nM
Compound: O=C(NC[C@]1(CC2CC2)CC[C@H](S(=O)(=O)CC2CCC2)CC1)c1ccc(Cl)cc1Cl

IC50 [1]: 132 nM
Compound: CCS(=O)(=O)[C@H]1CC[C@](CNC(=O)c2ccc(Cl)cc2Cl)(CC2CC2)CC1

inhibition (INH) (Cytochrome P450 2C9): Active | IC50 [1]: 3000 nM
Compound: O=C(NC[C@]1(CC2CC2)CC[C@H](S(=O)(=O)c2c[nH]nn2)CC1)c1ccc(Cl)cc1Cl

IC50 [1]: 3330 nM
Compound: Cc1nnc(S(=O)(=O)[C@H]2CC[C@@](CNC(=O)c3ccc(Cl)cc3Cl)(CC3CC3)CC2)s1

metabolised at 0.25 h, 1 µM [4]: 55% | metabolised at 0.25 h, 1 µM [5]: 53% | IC50 [1]: 36.9 nM
Compound: CCCS(=O)(=O)[C@H]1CC[C@](CNC(=O)c2ccc(Cl)cc2Cl)(CC2CC2)CC1

metabolised at 0.25 h, 1 µM [4]: 35% | metabolised at 0.25 h, 1 µM [5]: 40% | IC50 [1]: 29 nM
Compound: Cc1ccc(S(=O)(=O)[C@H]2CC[C@@](CNC(=O)c3ccc(Cl)cc3Cl)(CC3CC3)CC2)nn1

IC50 (Cytochrome P450 2C9): > 10000 nM | Kp [3]: 0.16 | IC50 (Cytochrome P450 2D6): > 10000 nM | IC50 (Cytochrome P450 3A4): > 10000 nM
Compound: Cn1cc(S(=O)(=O)[C@H]2CC[C@](CNC(=O)c3ccc(Cl)cc3Cl)(CC3CC3)CC2)nn1
Occ50 (Plasma [6]): 1.2 µM | Occ50 (Brain): 0.2 µM

IC50 [1]: 1630 nM
Compound: CCCS(=O)(=O)[C@H]1CC[C@@](CNC(=O)c2ccc(Cl)cc2Cl)(CC2CC2)CC1

IC50 (Cytochrome P450 2C9): 10 nM | IC50 [1]: 3000 nM
Compound: O=C(NC[C@]1(CC2CC2)CC[C@@H](S(=O)(=O)c2cnn[nH]2)CC1)c1ccc(Cl)cc1Cl

metabolised at 0.25 h, 1 µM [4]: 40% | metabolised at 0.25 h, 1 µM [5]: 41% | IC50 [1]: 7.3 nM
Compound: Cc1cc(S(=O)(=O)[C@H]2CC[C@](CNC(=O)c3ccc(Cl)cc3Cl)(CC3CC3)CC2)no1

IC50 [1]: 3330 nM
Compound: CS(=O)(=O)[C@H]1CC[C@](CNC(=O)c2ccc(Cl)cc2Cl)(CC2CC2)CC1

half-life [7]: 1.5 h | Tmax [8]: 1 h | Vd [9]: 4.1 L/kg | half-life [10]: 2.4 h | clearance [11]: 24 mL/min/kg | Activity (Mus musculus): inactive | Kp [3]: 2.3 | bioavailability [12]: 65% | Tmax [13]: 2.7 h | Vd [14]: 3.1 L/kg | Cmax [15]: 40 nM | metabolised at 0.25 h, 1 µM [4]: 35% | Tmax [16]: 0.8 h | Activity (Homo sapiens): inactive | metabolised at 0.25 h, 1 µM [5]: 40% | IC50 [1]: 29 nM | PB (Rattus norvegicus [19]): < 25 pmolequiv/mg | Vd [21]: 2.3 L/kg | Cmax [22]: 1390 nM | bioavailability [23]: 48% | bioavailability [24]: 2% | Cmax [25]: 140 nM | half-life [26]: 10 h | clearance [27]: 4.9 mL/min/kg | clearance [28]: 36 mL/min/kg
Compound: O=C(NC[C@]1(CC2CC2)CC[C@H](S(=O)(=O)CC2CC2)CC1)c1ccc(Cl)cc1Cl
Occ50 (Plasma [6]): 0.35 µM | Activity (Rattus norvegicus [17]): 184% | Activity (Rattus norvegicus [18]): 151% | inhibition (Rattus norvegicus [20]): Active | Occ50 (Rhesus monkey): 120 nM

metabolised at 0.25 h, 1 µM [4]: 35% | metabolised at 0.25 h, 1 µM [5]: 51% | IC50 [1]: 8.6 nM
Compound: Cc1cc(S(=O)(=O)[C@H]2CC[C@@](CNC(=O)c3ccc(Cl)cc3Cl)(CC3CC3)CC2)no1
